# “Also recorded” adds a separate entry of the source.
# Assays:
# [1] = system: A375/MC1R and A375 xenograft tumors; experiment: In vivo fluorescence imaging of bilateral A375 / A375/MC1R xenograft tumors; design: species or system nu/nu mice; conditions: p<0.05
# B16F10 xenograft tumors = assay type: in vivo, nu/nu mice; conditions: 3 nmol/kg i.v., melanotic B16F10 xenograft
# A375/MC1R cells = experiment: In vitro MC1R probe uptake study by fluorescence microscopy, A375/MC1R cells; assay type: cell-based, human; conditions: 10 minute pre-incubation with 2 μM NDP-α-MSH before probe
# How it was run: (§1)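 Cy5-conjugated MC1R ligand probe at 15 nM in medium, on live cells (1 × 10^4/well) grown 16 h on glass coverslips. Cells: A375/MC1R (stable hMC1R transfectant, 300 μg/ml G418) or melanotic B16F10-Luc; DMEM, 10% FBS, 37°C, 5% CO2. Imaged by fluorescence microscopy from 40 s to 15 min. For blocking, 10 min pre-incubation with 2 μM NDP-α-MSH.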
# B16F10 cells = experiment: In vitro MC1R probe uptake study by fluorescence microscopy, B16F10 cells; assay type: cell-based, mouse
# How it was run: as §1
# MC4R = conditions: cell lines engineered to overexpress MC4R; cited from earlier work
# MC5R = conditions: cell lines engineered to overexpress MC5R; cited from earlier work
molecule,measurement,setting,value
"CC1(C)C(=CC=C2CCCC(C=CC3=[N+](CCCCS(=O)(=O)O)c4ccc(S(=O)(=O)[O-])cc4C3(C)C)=C2Oc2ccc(S(=O)(=O)O)cc2)N(CCCCCC(=O)NCCN2C(=O)CC(SCCC(=O)NCCCC[C@H](NC(=O)CNC(=O)[C@H](Cc3c[nH]c4ccccc34)NC(=O)[C@H](CCCNC(=N)N)NC(=O)[C@@H](Cc3ccccc3)NC(=O)[C@H](Cc3c[nH]cn3)NC(=O)CCCc3ccccc3)C(N)=O)C2=O)c2ccc(S(=O)(=O)O)cc21 (stereo partly drawn) [MC1RL-800, 4-phenylbutyryl-His-DPhe-Arg-Trp-Gly-Lys(Mpr-IRDye800CW)-NH2]",tumor uptake with co-injection of excess NDP-α-MSH peptide (in words),[1],significantly blocked
same,fluorescence detection in B16F10 tumors with the Optix MX3 imaging system,B16F10 xenograft tumors,not detectable
CCN1C(=CC=CC=CC2=[N+](CCCCCC(=O)NCCN3C(=O)CC(SCCC(=O)NCCCC[C@H](NC(=O)CNC(=O)[C@H](Cc4c[nH]c5ccccc45)NC(=O)[C@H](CCCNC(=N)N)NC(=O)[C@@H](Cc4ccccc4)NC(=O)[C@H](Cc4c[nH]cn4)NC(=O)CCCc4ccccc4)C(N)=O)C3=O)c3ccc(S(=O)(=O)O)cc3C2(C)C)C(C)(C)c2cc(S(=O)(=O)[O-])ccc21 (stereo partly shown) [MC1RL-Cy5],binding and uptake of probe after blocking with NDP-α-MSH,A375/MC1R cells,No binding or uptake; also recorded: completely blocked
same,probe uptake by B16F10 cells after blocking with NDP-α-MSH,B16F10 cells; B16F10 cells pre-incubated with unlabeled NDP-α-MSH before probe,blocking of probe-uptake was also observed; also recorded: completely blocked
same,probe uptake by B16F10 cells,"B16F10 cells; melanotic B16F10 cells with endogenous MC1R, 15 nM probe, 5 min time-point",Probe uptake was also observed; also recorded: internalization of probe into the cells
4-phenylbutyryl-His-DPhe-Arg-Trp-Gly-Lys,affinity for MC4R (in words),MC4R,high nanomolar
same,affinity for MC5R (in words),MC5R,high nanomolar

# Reference: PMC3563353 (Bioconjugate chemistry, 2012)
